MMP13 inh – inhibitors of human MMP13 | MMP-13 fTHP FRET cleavage, Mca fluorescence | inhibition, % at 4 µM | actives 0.07% (n = 65,000);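 active = inhibition above the mean of compound-free control plate wells plus 3 SD, cut at about 14% in these data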;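 also: 0% = DMSO wells and 100% = wells with reference MMP-13 inhibitor after basal subtraction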
tolC growth inh – E. coli tolC mutant growth inhibition; growth inhibition, % at 10 µM (by protocol); actives 2.2% (n = 65,000); E. coli BW25113 tolC mutant growth, OD615;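 active = growth inhibition at or above a cutoff equal to the mean over every tested compound plus 3 SD, cut at about 60% in these data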;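 also: growth measured after 20 h incubation at 37 °C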
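signal = optical density read at 615 nm | test system = E. coli ΔtolC::kan strain BW25113 | timing = 20 h compound exposure of bacteria at 37 °C | buffer or medium = LB medium plus 50 µg/mL kanamycin | compound dosing = 10 µM final, single dose | evaluation = % inhibition of E. coli growth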
BAP1 inh – human BAP1 deubiquitinase inhibition | Q92560 | recombinant BAP1, Ub-AMC hydrolysis fluorescence kinetic; active compounds read low | calls only at 20 µM | actives 0.48% (n = 72,000);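 active = activity remaining at or below 50% of control, provided the compound also passes the data quality filters; inactive = the rest, including low values that fail the filters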;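 also: 100% = DMSO wells rate and 0% = substrate alone blank rate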
Target sequence (Q92560 whole entry, looked up): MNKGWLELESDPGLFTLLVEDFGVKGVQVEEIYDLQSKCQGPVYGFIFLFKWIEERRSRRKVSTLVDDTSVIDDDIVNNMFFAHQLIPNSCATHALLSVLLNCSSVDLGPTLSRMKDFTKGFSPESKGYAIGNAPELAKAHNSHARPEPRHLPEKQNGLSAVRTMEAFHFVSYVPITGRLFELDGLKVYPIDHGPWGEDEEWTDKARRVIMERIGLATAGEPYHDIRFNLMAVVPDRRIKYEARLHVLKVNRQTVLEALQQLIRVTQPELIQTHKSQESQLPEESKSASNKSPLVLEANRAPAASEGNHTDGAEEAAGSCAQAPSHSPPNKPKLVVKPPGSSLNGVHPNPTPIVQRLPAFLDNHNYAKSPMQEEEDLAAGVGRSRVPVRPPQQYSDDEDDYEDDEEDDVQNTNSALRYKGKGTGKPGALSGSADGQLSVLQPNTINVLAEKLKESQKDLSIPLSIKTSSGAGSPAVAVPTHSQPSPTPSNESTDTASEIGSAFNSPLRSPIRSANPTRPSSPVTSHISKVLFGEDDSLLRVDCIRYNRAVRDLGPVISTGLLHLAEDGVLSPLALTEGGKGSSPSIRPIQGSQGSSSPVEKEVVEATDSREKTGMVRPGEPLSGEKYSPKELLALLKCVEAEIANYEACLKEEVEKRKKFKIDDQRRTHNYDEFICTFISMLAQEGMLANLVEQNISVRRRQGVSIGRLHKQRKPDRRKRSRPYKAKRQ
E coli RNAP – Escherichia coli RNA polymerase inhibition; P0A8V2; E. coli RNA polymerase, fluorescence transcription assay; inhibition, %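 (tested at 10 µM)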; actives 0.2% (n = 62,000); AID 559; in the data active = inhibition above about 20%;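 also: 0% = enzyme without compound and 100% = no enzyme blank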
AP complement – orthogonal test for alternative complement pathway inhibitors | inhibition, % at 5 µM | Human serum alternative complement pathway, LPS-coated ELISA, C3 deposition; tested in compound mixtures | actives 0.08% (n = 62,000) | AID 1235;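 active = inhibition above 30% in each of the two pooled mixtures holding the compound, so the lower value exceeds 30%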;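 also: 0% = serum in Mg-EGTA without compound and 100% = EDTA serum blank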
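Medium: diluted human serum in Mg2+-EGTA GVB++. Assay system: human serum complement alternative pathway, C3 deposition onto LPS. Also added: Plate-bound LPS. Technique: Anti-C3 ELISA, OD 450 nm. Measure: percent inhibition. Incubation: 1 h at 37 °C. Dosing: 5 µM each compound, pools of ten, 50 µM per pool.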
Ecoli WT expand – growth inhibitors of E. coli BW25113 wild type; OD600 absorbance; growth inhibition, % at 100 µM; actives 0.15% (n = 98,000); AID 710;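 active = growth inhibition above about 50% at one test dose, limit read from the data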;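 also: growth measured after 20 h incubation at 37 °C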
* marks the source's active call; other numbers are inactive results; i = inactive; nt = no result given. Many of the other results were omitted from the sample, so hits are more common in it than they were.

SMILES	MMP13 inh	tolC growth inh	BAP1 inh	E coli RNAP	AP complement	Ecoli WT expand
Cc1cc(C)n(C(C[N+](=O)[O-])c2ccc(Cl)cc2)n1 (centres undefined)	nt	nt	nt	nt	nt	100*
CCCCN(C)S(=O)(=O)c1ccc(C(=O)Nc2nnc(CSC)o2)cc1	-1	98*	i	6	-8	14
COc1ccccc1N1CCN(c2nc(C)nc3c2oc2ccccc23)CC1	-8	97*	nt	10	1	-3
CC(N)(Cc1ccc(O)c(O)c1)C(=O)O (centres undefined)	nt	nt	i	nt	nt	nt
Cc1cccnc1Nc1nc(-c2ccc(O)cc2O)cs1	0	100*	i	12	-17	10
c1ccc(-c2nn3c(C4CCCCC4)nnc3s2)nc1	3	-11	i	0	-4	-3
Cc1[nH]n(-c2ccccc2)c(=O)c1/C=N/Nc1nncc(-c2ccccc2)n1	nt	nt	nt	nt	nt	93*
O=C(CSc1nc2ccccc2[nH]1)Nc1cc(C(F)(F)F)ccc1N1CCOCC1	3	100*	i	11	0	-7
CCc1ccccc1NS(=O)(=O)c1ccc2[nH]cc(C(=O)NCc3ccco3)c(=O)c2c1	-6	100*	i	1	23	1
COC(=O)c1cc2c(ccn2-c2ccc(F)cc2)n1CC(=O)N1CCN(C(=O)c2ccco2)CC1	-31	12	i	3	-6	-3
Cn1c(-c2ccccc2)cc2c3no[n+]([O-])c3ccc21	3	95*	i	-6	17	2
CCn1cc(C(=O)NCc2cccnc2)c(=O)c2cc(F)c(N3CCN(C(=O)c4ccco4)CC3)cc21	nt	nt	nt	nt	nt	97*
COc1ccc(-c2nnc3n2N=C(c2ccccc2)CS3)cc1OC	4	9	i	6	0	nt
CCOC(=O)c1sc(N)nc1C	nt	nt	i	nt	nt	nt
Cc1nc2nc(-c3ccccc3)[nH]n2c(=O)c1Cc1ccccc1	-25	29	i	5	10	-8
COc1ccc(Cn2c(-c3ccco3)nc3oc4cc(OC)ccc4c(=O)c3c2=O)cc1	-1	86*	i	nt	9	-23
CCOC(=O)c1cccc(C(=O)OCC)n1	2	-20	i	11	5	7
COC(=O)c1[nH]c2cccc(OC)c2c1NC(=O)CN1CCOCC1	-18	-25	i	0	7	4
COc1ccc2nc(NC(=O)CSc3nnnn3C3CCCCC3)sc2c1	0	69*	nt	3	-8	7
COc1ccccc1-c1csc(NC(=O)c2ccc(S(=O)(=O)N3CCCCC3)cc2)n1	nt	nt	i	nt	nt	nt
CC1=C(C#N)c2nc(N)c(C#N)c(C)c2/C1=C\c1ccccc1	-7	74*	i	3	2	nt
Cc1ccc(NC(=O)c2c(O)c3ccccc3n(C)c2=O)nc1	2	17	nt	1	26	-7
O=C(C1CCN(S(=O)(=O)N2CCC3(CC2)OCCO3)CC1)N1CCN(Cc2ccccc2)CC1	1	-6	i	6	2	3
O=C(Nc1ccccc1C(=O)NCCCn1ccnc1)c1ccccc1	6	10	i	21*	-8	4
c1ccc(Cn2nnnc2C(c2cccs2)N2CCc3ccccc3C2)cc1 (centres undefined)	3	51	i	10	4	-11
SMILES	MMP13 inh	tolC growth inh	BAP1 inh	E coli RNAP	AP complement	Ecoli WT expand
CC(=O)Nc1ccc(C(=O)OCCC(C)C)cc1	2	4	i	68*	9	-1
CCN(CC)S(=O)(=O)c1ccc2[nH]cc(C(=O)NCCC3=CCCCC3)c(=O)c2c1	-2	98*	i	10	-6	-6
CCCc1cc(-c2[nH]ncc2-c2ccc3c(c2)OCCCO3)c(O)cc1O	-4	100*	i	-3	8	15
CCOC(=O)C1=C(C)NC(SCC(=O)Nc2cc(C)on2)=C(C#N)C1c1cccs1 (centres undefined)	1	94*	i	8	-6	-1
COc1ccc2c(=O)c3c(=O)n(Cc4ccco4)c(-c4ccco4)nc3oc2c1	nt	nt	nt	nt	nt	-11
COc1ccc(-c2[nH]ncc2-c2cnc(C)s2)c(O)c1	-2	1	i	3	14	7
CCN(c1ccccc1)S(=O)(=O)c1ccc(NCC2COc3ccccc3O2)nc1 (centres undefined)	-1	62*	i	5	21	-21
Cc1cccc(N2C(=O)C(Cl)=C(NC3CCCCC3)C2=O)c1C	nt	nt	i	nt	nt	nt
Cc1oc2cc(OCc3ccc(Cl)cc3)ccc2c(=O)c1Oc1ccccc1	nt	nt	i	nt	nt	nt
Cc1cc(N2CCCCCC2)nc(-c2ccccc2O)n1	-32	81*	nt	nt	-16	0
COc1ccc2nc(NC(=O)C3CCCN(S(=O)(=O)c4cccs4)C3)sc2c1 (centres undefined)	6	68*	nt	-2	29	-6
c1ccc(Cn2nnnc2C(c2cccs2)N2CCCCCC2)cc1 (centres undefined)	3	77*	i	5	-2	-24
COc1ccc(OC)c(NC2OC(=O)c3c2ccc(OC)c3OC)c1 (centres undefined)	nt	nt	i	nt	nt	nt
COc1ccc(C(=O)Nc2ccccc2C(=O)NCCCn2ccnc2)cc1	3	-2	i	8	5	1
N#Cc1c(NC(=O)c2ccc(Cn3cc(Br)cn3)o2)sc2c1CCCCCC2	2	61*	nt	1	13	-16
Cc1cc(-c2nnc3n2N=C(c2ccc(-c4ccccc4)cc2)CS3)n[nH]1	-1	92*	nt	7	15	-4
Clc1cccc(NCc2nnc(SCc3ccccc3)o2)c1	-3	99*	i	5	-4	7
CCCCN(CCCC)S(=O)(=O)c1ccc(NS(=O)(=O)c2ccc(NC(C)=O)cc2)cc1	nt	nt	nt	nt	nt	-12
Cc1ccc(OCc2nn3c(-c4ccco4)nnc3s2)cc1	-2	-3	i	5	-14	-9
CCN(CC)c1ccc(C(=O)n2cnc3ccccc32)cc1	0	78*	i	4	8	-6
NC(=O)c1cc2c(ccc3ccccc32)oc1=Nc1cccc2ccccc12	nt	nt	i	nt	nt	nt
CCc1ccc(CCC(=O)Nc2sc3c(c2C#N)CCCC3)o1	5	32	nt	6	2	-5
Cc1ccnc(SCC(=O)Nc2oc(-c3ccccc3)c(-c3ccccc3)c2C#N)n1	-1	1	nt	-2	7	-13
CCCCNC(=O)c1sc(=S)n2c1[nH]c(=O)c1ccccc12	6	100*	i	6	-4	11
O=C(Oc1ccc2ccccc2c1Cl)N1CCCC1	-1	61*	i	-9	-8	12
O=C(Nc1ccc(Cl)cc1)N1CCC(c2nc(-c3cccs3)no2)CC1	2	100*	i	-7	2	-4
COC(=O)CSC1=C(C#N)C(c2ccc(F)cc2)CC(=O)N1 (centres undefined)	5	-3	i	21*	2	6
Cc1ccc(-c2nnn(CC(=O)N3CCCc4ccccc43)n2)cc1	nt	nt	nt	nt	nt	-2

Bioassay records deposited in PubChem BioAssay by several laboratories.
